Test results reported in ChEMBL document CHEMBL5058577, “EUbOPEN Chemogenomics Library 2 (Multiplex)” (2022).

Test system: Fibroblast
Experiment: Multiplex assay against human fibroblast
Format: toxicity, cell-based
Summary of the method: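 On a CQ1 microscope at 37°C and 5% CO2, live cells were imaged after compound addition. They had been stained at seeding with Hoechst33342, BioTracker Green Microtubule Cytoskeleton Dye, MitoTracker Red and Annexin V Alexa Fluor 680. CellPathfinder machine-learning gating assigned cells to Hoechst high-intensity objects or normal cells, normal cells to healthy, pyknosed or fragmented nuclei, and pyknosed cells to mitotic or apoptotic. Tubulin, mitochondrial-mass and membrane-permeability phenotypes are per cents of healthy-nucleus cells.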

[1] = 12 h, 1 µM, compound concentration 1 uM, replicate 1
[2] = 12 h, 1 µM, compound concentration 1 uM, replicate 2
[3] = 12 h, 10 µM, compound concentration 10 uM, replicate 1
[4] = 12 h, 10 µM, compound concentration 10 uM, replicate 2
[5] = 24 h, 1 µM, compound concentration 1 uM, replicate 1
[6] = 24 h, 1 µM, compound concentration 1 uM, replicate 2
[7] = 24 h, 10 µM, compound concentration 10 uM, replicate 1
[8] = 24 h, 10 µM, compound concentration 10 uM, replicate 2
[9] = 48 h, 1 µM, compound concentration 1 uM, replicate 1
[10] = 48 h, 1 µM, compound concentration 1 uM, replicate 2
[11] = 48 h, 10 µM, compound concentration 10 uM, replicate 1
[12] = 48 h, 10 µM, compound concentration 10 uM, replicate 2

Compound: Cc1noc(-c2ccc(-c3ccc(CC(=O)O)cc3)cc2)c1NC(=O)O[C@H](C)c1ccccc1Cl
- Population Apoptotic (%) [1]: 22%
- Population Fragmented Nuclei (%) [1]: 14%
- Population Healthy Nuclei (%) [1]: 77%
- Population Hoechst High Intensity Objects (%) [1]: 0%
- Population Membrane Permeable-Phenotype (%) [1]: 0%
- Population Mitochondria Different-Phenotype (%) [1]: 1%
- Population Mitotic Cells (%) [1]: 77%
- Population Normal (%) [1]: 100%
- Population Pyknosed Nuclei (%) [1]: 8%
- Population Tubulin-Different-Phenotype (%) [1]: 10%
- Total Cell Count [1]: 106
- Population Apoptotic (%) [2]: 58%
- Population Fragmented Nuclei (%) [2]: 21%
- Population Healthy Nuclei (%) [2]: 60%
- Population Hoechst High Intensity Objects (%) [2]: 5%
- Population Membrane Permeable-Phenotype (%) [2]: 5%
- Population Mitochondria Different-Phenotype (%) [2]: 2%
- Population Mitotic Cells (%) [2]: 41%
- Population Normal (%) [2]: 95%
- Population Pyknosed Nuclei (%) [2]: 18%
- Population Tubulin-Different-Phenotype (%) [2]: 26%
- Total Cell Count [2]: 140
- Population Apoptotic (%) [3]: 40%
- Population Fragmented Nuclei (%) [3]: 20%
- Population Healthy Nuclei (%) [3]: 62%
- Population Hoechst High Intensity Objects (%) [3]: 1%
- Population Membrane Permeable-Phenotype (%) [3]: 1%
- Population Mitochondria Different-Phenotype (%) [3]: 6%
- Population Mitotic Cells (%) [3]: 60%
- Population Normal (%) [3]: 98%
- Population Pyknosed Nuclei (%) [3]: 17%
- Population Tubulin-Different-Phenotype (%) [3]: 31%
- Total Cell Count [3]: 119
- Population Apoptotic (%) [4]: 29%
- Population Fragmented Nuclei (%) [4]: 17%
- Population Healthy Nuclei (%) [4]: 45%
- Population Hoechst High Intensity Objects (%) [4]: 6%
- Population Membrane Permeable-Phenotype (%) [4]: 2%
- Population Mitochondria Different-Phenotype (%) [4]: 10%
- Population Mitotic Cells (%) [4]: 70%
- Population Normal (%) [4]: 93%
- Population Pyknosed Nuclei (%) [4]: 36%
- Population Tubulin-Different-Phenotype (%) [4]: 57%
- Total Cell Count [4]: 90
- Population Apoptotic (%) [5]: 20%
- Population Fragmented Nuclei (%) [5]: 16%
- Population Healthy Nuclei (%) [5]: 78%
- Population Hoechst High Intensity Objects (%) [5]: 0%
- Population Membrane Permeable-Phenotype (%) [5]: 0%
- Population Mitochondria Different-Phenotype (%) [5]: 1%
- Population Mitotic Cells (%) [5]: 80%
- Population Normal (%) [5]: 100%
- Population Pyknosed Nuclei (%) [5]: 4%
- Population Tubulin-Different-Phenotype (%) [5]: 10%
- Total Cell Count [5]: 102
- Population Apoptotic (%) [6]: 52%
- Population Fragmented Nuclei (%) [6]: 30%
- Population Healthy Nuclei (%) [6]: 57%
- Population Hoechst High Intensity Objects (%) [6]: 2%
- Population Membrane Permeable-Phenotype (%) [6]: 1%
- Population Mitochondria Different-Phenotype (%) [6]: 7%
- Population Mitotic Cells (%) [6]: 47%
- Population Normal (%) [6]: 97%
- Population Pyknosed Nuclei (%) [6]: 12%
- Population Tubulin-Different-Phenotype (%) [6]: 28%
- Total Cell Count [6]: 161
- Population Apoptotic (%) [7]: 50%
- Population Fragmented Nuclei (%) [7]: 20%
- Population Healthy Nuclei (%) [7]: 68%
- Population Hoechst High Intensity Objects (%) [7]: 1%
- Population Membrane Permeable-Phenotype (%) [7]: 0%
- Population Mitochondria Different-Phenotype (%) [7]: 7%
- Population Mitotic Cells (%) [7]: 50%
- Population Normal (%) [7]: 98%
- Population Pyknosed Nuclei (%) [7]: 11%
- Population Tubulin-Different-Phenotype (%) [7]: 29%
- Total Cell Count [7]: 122
- Population Apoptotic (%) [8]: 32%
- Population Fragmented Nuclei (%) [8]: 26%
- Population Healthy Nuclei (%) [8]: 41%
- Population Mitochondria Different-Phenotype (%) [8]: 10%
- Population Mitotic Cells (%) [8]: 67%
- Population Pyknosed Nuclei (%) [8]: 31%
- Population Tubulin-Different-Phenotype (%) [8]: 65%
- Total Cell Count [8]: 98
- Population Apoptotic (%) [9]: 44%
- Population Fragmented Nuclei (%) [9]: 18%
- Population Healthy Nuclei (%) [9]: 73%
- Population Hoechst High Intensity Objects (%) [9]: 1%
- Population Membrane Permeable-Phenotype (%) [9]: 1%
- Population Mitochondria Different-Phenotype (%) [9]: 1%
- Population Mitotic Cells (%) [9]: 55%
- Population Normal (%) [9]: 98%
- Population Pyknosed Nuclei (%) [9]: 8%
- Population Tubulin-Different-Phenotype (%) [9]: 16%
- Total Cell Count [9]: 112
- Population Apoptotic (%) [10]: 60%
- Population Fragmented Nuclei (%) [10]: 35%
- Population Healthy Nuclei (%) [10]: 55%
- Population Hoechst High Intensity Objects (%) [10]: 2%
- Population Membrane Permeable-Phenotype (%) [10]: 5%
- Population Mitochondria Different-Phenotype (%) [10]: 3%
- Population Mitotic Cells (%) [10]: 40%
- Population Normal (%) [10]: 97%
- Population Tubulin-Different-Phenotype (%) [10]: 25%
- Total Cell Count [10]: 171
- Population Apoptotic (%) [11]: 23%
- Population Fragmented Nuclei (%) [11]: 30%
- Population Healthy Nuclei (%) [11]: 55%
- Population Hoechst High Intensity Objects (%) [11]: 4%
- Population Membrane Permeable-Phenotype (%) [11]: 2%
- Population Mitochondria Different-Phenotype (%) [11]: 4%
- Population Mitotic Cells (%) [11]: 76%
- Population Normal (%) [11]: 95%
- Population Pyknosed Nuclei (%) [11]: 13%
- Population Tubulin-Different-Phenotype (%) [11]: 35%
- Total Cell Count [11]: 133
- Population Apoptotic (%) [12]: 39%
- Population Fragmented Nuclei (%) [12]: 40%
- Population Healthy Nuclei (%) [12]: 37%
- Population Hoechst High Intensity Objects (%) [12]: 2%
- Population Membrane Permeable-Phenotype (%) [12]: 0%
- Population Mitochondria Different-Phenotype (%) [12]: 10%
- Population Mitotic Cells (%) [12]: 60%
- Population Normal (%) [12]: 97%
- Population Pyknosed Nuclei (%) [12]: 22%
- Population Tubulin-Different-Phenotype (%) [12]: 69%
- Total Cell Count [12]: 107
